The source made the active and inactive calls. No cut-off for these calls is given here.

Test [1] deals with D(2) dopamine receptor (Homo sapiens) (UniProt P14416). As to the kind of experiment: Displacement of [3H]-YM09151-2 from dopamine D2 receptor (unknown origin) expressed in sheep striatum membranes assessed as high affinity constant measured per mg of protein after 2 hrs by scintillation counting analysis. The note with it: Membrane. The format is cell membranes. Summed up: (§1)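 Sheep striatal membranes (0.2–0.5 mg protein/mL), 2 h at 25 °C in 50 mM Tris-HCl pH 7.4 with 10 mM MgCl2. Radioligand was [3H]-SCH 23390 for D1R (nonspecific: 50 μM SCH 23390) or [3H]-YM 09151-2 for D2R (nonspecific: 50 μM raclopride). Competitor tested at 9 concentrations, 1 nM–50 μM, in triplicate. Total binding fitted by nonlinear regression to a two-site model. Means ± SD of three experiments.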
(In general: Displacement assays read how much labelled ligand stays bound in the presence of the test substance.)

Test [2] shares this target. Nature of the test: Displacement of [3H]-YM09151-2 from dopamine D2 receptor (unknown origin) expressed in sheep striatum membranes assessed as low affinity constant measured per mg of protein after 2 hrs by scintillation counting analysis. The format is cell membranes. The note with it: Membrane. Put shortly:
as §1

For test [3] the target is unchanged. As to the kind of experiment: Agonist activity at dopamine D2 receptor (unknown origin) transfected in CHO cells assessed as increase in ERK1/2 phosphorylation after 5 mins by Western blot analysis. It counts as cell-based. Put shortly:
(§2)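 D2R cDNA transiently transfected into CHO cells by Lipofectamine, used 48 h later. Cells were kept serum-free for 16 h, optionally pretreated 5 min with 1 μM YM 09151-2, then exposed to ligands for 5 min (combined condition used 10 μM test ligand). Lysed in ice-cold buffer, phospho-ERK1/2 read by infrared scanning. Means ± SEM, 3 experiments in duplicate, unpaired t-test vs basal.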

Test [4] shares this target. Nature of the test: Antagonist activity at dopamine D2 receptor (unknown origin) transfected in CHO cells assessed as inhibition of YM09151-2 -induced downregulation of phosphorylated ERK1/2 level at 10 uM after 5 mins by Western blot analysis. The format is cell-based. Put shortly:
as §2
A general note: In western blotting, separated proteins are transferred to a membrane and probed.

The target is the same in test [5]. Nature of the test: Allosteric modulating activity at dopamine D2 receptor (unknown origin) expressed in sheep striatum membranes assessed as change in D2R antagonist [3H]-YM09151-2 Koff at 3 uM preincubated for 2 hrs followed by [3H]-YM09151-2 addition by rapid filtration and radioactivity counting. It counts as cell membranes. The settings on record: Membrane, in the assay text read “preincubated for 1 hr” for “preincubated for 2 hrs”. Summed up:
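Sheep striatal membranes (0.2 mg protein/mL) preincubated 1 h at 25 °C ± 3 μM test ligand in 50 mM Tris-HCl pH 7.4 with 10 mM MgCl2, then 1 nM [3H]-YM 09151-2 added. After 2 h, dissociation started with 10 μM unlabeled YM 09151-2. Total binding measured at intervals by GF/C filtration and scintillation counting. Nonspecific binding taken after 90 min with 10 μM YM 09151-2.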

D(2) dopamine receptor (Homo sapiens), sequence (P14416 whole entry): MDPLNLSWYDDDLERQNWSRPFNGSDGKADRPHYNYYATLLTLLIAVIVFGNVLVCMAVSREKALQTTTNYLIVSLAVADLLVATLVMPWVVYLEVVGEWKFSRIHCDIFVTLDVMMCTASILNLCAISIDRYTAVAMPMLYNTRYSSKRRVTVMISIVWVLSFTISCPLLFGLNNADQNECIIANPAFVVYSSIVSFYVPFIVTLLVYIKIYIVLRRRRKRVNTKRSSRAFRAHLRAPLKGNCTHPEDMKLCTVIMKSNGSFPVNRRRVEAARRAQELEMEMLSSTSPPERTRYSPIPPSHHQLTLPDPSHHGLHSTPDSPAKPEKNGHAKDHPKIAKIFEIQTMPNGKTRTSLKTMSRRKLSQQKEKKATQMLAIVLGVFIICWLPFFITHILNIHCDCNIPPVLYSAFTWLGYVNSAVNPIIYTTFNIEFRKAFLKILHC

On to `NCCCC[C@H](NC(=O)[C@H](Cc1ccc(F)c(F)c1)NC(=O)[C@H]1CCCN1C(=O)CCCCCNC(=O)[C@@H]1CC[C@H]2c3[nH]c4ccccc4c3CCN2C1)C(N)=O`, for which the Activity in test [1] worked out at 0.06 pmol; in test [2] it was 0.12 pmol.
`NCCCC[C@H](NC(=O)[C@H](Cc1ccc(F)c(F)c1)NC(=O)[C@H]1CCCN1C(=O)CCCCCNC(=O)[C@H]1CC[C@@H]2c3[nH]c4ccccc4c3CCN2C1)C(N)=O`: the Activity entry in test [3] was “Dose-dependent effect”; in test [1], 0.04 pmol; in test [2], 0.12 pmol. For the same compound, in test [4], the inhibition entry is “inactive”. The outcome in test [5] was inactive.
